Assay results: ChEMBL document CHEMBL2424622, “Development of amino-pyrimidine inhibitors of c-Jun N-terminal kinase (JNK): kinase profiling guided optimization of a 1,2,3-benzotriazole lead” (Bioorg Med Chem Lett, 2013)

How the values were obtained:
[1] = molecular target: T1, Ephrin type-A receptor 1 (Homo sapiens) (UniProt P21709); assay: Competitive binding affinity to EPHA1 (unknown origin) at 10 uM in presence of ATP relative to control
T1 sequence (whole entry): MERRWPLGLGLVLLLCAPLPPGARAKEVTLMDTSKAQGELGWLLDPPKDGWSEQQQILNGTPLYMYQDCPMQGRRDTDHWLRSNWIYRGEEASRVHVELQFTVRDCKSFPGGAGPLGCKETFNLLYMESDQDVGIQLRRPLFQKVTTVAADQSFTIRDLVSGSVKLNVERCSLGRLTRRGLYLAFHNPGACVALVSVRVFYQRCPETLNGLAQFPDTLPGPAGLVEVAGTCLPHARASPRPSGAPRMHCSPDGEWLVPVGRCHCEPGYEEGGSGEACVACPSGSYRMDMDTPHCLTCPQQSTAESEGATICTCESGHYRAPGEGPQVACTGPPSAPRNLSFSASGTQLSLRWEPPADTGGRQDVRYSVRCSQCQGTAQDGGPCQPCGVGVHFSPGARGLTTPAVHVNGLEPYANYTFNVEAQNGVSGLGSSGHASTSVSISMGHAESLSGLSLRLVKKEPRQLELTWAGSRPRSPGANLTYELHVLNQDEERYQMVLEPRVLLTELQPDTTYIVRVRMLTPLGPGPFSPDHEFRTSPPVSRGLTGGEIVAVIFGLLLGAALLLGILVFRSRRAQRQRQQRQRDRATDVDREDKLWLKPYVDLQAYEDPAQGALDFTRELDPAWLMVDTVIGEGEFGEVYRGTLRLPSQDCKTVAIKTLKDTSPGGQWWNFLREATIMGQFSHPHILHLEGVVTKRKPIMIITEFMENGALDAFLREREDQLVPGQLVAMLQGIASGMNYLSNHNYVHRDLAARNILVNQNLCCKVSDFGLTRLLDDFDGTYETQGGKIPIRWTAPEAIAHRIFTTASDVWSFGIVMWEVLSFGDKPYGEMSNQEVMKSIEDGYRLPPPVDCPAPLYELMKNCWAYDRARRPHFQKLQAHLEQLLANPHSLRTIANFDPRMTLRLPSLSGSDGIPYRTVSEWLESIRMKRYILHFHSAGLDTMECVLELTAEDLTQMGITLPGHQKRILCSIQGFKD
Outline: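 In vitro ATP-site competition binding assay, part of profiling against a diverse panel of 128 kinases. Each compound was tested at a single concentration of 10 µM. Kinome selectivity was summarized as S15 selectivity scores.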

[2] = molecular target: T2, Tyrosine-protein kinase receptor TYRO3 (Homo sapiens) (UniProt Q06418); assay: Competitive binding affinity to TYRO3 (unknown origin) at 10 uM in presence of ATP relative to control
T2 sequence (whole entry): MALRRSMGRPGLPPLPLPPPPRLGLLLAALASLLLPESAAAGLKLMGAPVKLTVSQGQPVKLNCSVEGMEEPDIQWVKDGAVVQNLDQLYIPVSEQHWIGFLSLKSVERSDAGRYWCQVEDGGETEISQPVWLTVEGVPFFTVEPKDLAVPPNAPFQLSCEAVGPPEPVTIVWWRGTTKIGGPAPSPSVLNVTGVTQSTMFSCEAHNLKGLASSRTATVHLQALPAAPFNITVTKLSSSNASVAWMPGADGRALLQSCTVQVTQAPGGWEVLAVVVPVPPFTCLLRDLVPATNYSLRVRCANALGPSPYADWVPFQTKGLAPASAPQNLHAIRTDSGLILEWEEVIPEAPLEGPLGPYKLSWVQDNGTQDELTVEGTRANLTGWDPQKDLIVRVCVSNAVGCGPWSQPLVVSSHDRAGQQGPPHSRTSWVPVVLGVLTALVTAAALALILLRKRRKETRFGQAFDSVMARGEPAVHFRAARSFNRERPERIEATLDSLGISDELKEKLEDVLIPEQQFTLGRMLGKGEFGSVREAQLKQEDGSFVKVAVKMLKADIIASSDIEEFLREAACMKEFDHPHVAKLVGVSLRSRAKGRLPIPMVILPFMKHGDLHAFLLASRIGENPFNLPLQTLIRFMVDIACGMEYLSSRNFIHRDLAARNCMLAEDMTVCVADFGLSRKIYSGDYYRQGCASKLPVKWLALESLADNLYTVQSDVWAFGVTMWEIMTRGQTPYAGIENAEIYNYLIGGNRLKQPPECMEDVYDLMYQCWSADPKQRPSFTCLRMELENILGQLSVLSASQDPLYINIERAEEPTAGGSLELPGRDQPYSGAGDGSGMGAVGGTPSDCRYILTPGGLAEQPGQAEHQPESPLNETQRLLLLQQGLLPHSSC

[3] = molecular target: Mitogen-activated protein kinase kinase kinase kinase 4 (Homo sapiens) (UniProt O95819); assay: Competitive binding affinity to MAP4K4 (unknown origin) at 10 uM in presence of ATP relative to control
Sequence of Mitogen-activated protein kinase kinase kinase kinase 4 (Homo sapiens) (O95819 2-1239 limits assumed): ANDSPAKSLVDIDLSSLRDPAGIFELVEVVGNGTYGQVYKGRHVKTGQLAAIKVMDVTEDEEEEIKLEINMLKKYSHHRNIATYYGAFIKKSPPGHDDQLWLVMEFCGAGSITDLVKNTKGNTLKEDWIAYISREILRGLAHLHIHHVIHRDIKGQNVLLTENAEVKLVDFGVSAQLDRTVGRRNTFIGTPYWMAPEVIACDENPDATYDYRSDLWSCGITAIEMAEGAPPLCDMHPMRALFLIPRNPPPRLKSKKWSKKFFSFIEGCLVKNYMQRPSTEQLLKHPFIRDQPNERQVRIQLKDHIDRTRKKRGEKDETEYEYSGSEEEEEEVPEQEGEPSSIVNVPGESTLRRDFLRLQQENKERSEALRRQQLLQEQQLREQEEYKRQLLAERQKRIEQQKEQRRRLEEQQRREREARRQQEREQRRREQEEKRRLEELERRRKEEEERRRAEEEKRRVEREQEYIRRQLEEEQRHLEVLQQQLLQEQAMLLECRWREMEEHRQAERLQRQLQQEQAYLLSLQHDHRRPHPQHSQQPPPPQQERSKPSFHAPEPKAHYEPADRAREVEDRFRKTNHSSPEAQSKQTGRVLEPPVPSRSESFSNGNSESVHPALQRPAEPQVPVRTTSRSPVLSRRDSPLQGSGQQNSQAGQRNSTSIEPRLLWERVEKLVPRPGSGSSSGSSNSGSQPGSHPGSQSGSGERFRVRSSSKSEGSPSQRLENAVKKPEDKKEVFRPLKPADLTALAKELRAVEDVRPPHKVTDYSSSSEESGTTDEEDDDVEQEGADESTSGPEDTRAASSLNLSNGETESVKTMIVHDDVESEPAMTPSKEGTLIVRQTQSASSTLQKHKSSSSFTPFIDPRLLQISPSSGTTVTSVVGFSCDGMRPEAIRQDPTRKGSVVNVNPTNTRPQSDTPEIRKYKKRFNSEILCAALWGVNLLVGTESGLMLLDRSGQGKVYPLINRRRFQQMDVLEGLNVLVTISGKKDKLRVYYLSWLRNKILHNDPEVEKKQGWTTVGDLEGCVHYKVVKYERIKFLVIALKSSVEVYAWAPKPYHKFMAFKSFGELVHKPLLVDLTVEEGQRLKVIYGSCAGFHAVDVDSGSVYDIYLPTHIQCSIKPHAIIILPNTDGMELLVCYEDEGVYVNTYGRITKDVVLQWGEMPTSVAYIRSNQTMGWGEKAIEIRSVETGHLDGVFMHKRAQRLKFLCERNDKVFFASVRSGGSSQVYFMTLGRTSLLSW

[4] = molecular target: Activin receptor type-2A (Homo sapiens) (UniProt P27037); assay: Competitive binding affinity to ACVR2A (unknown origin) at 10 uM in presence of ATP relative to control
Sequence of Activin receptor type-2A (Homo sapiens) (P27037 whole entry): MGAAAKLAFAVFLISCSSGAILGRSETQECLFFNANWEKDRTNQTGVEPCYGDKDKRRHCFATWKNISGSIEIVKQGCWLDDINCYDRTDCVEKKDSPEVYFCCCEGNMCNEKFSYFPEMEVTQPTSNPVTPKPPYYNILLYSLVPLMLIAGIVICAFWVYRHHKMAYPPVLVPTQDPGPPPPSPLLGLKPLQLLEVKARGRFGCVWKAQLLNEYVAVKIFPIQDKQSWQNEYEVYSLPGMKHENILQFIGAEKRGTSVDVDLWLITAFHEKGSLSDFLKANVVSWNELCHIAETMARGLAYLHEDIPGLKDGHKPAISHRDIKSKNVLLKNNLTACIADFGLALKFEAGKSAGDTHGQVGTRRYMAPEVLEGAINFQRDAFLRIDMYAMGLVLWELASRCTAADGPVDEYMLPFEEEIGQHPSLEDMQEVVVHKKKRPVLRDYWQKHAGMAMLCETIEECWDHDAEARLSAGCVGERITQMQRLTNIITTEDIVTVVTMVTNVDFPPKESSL

[5] = molecular target: Cyclin-dependent kinase 14 (Homo sapiens) (UniProt O94921); assay: Competitive binding affinity to PFTK1 (unknown origin) at 10 uM in presence of ATP relative to control
Sequence of Cyclin-dependent kinase 14 (Homo sapiens) (O94921 whole entry): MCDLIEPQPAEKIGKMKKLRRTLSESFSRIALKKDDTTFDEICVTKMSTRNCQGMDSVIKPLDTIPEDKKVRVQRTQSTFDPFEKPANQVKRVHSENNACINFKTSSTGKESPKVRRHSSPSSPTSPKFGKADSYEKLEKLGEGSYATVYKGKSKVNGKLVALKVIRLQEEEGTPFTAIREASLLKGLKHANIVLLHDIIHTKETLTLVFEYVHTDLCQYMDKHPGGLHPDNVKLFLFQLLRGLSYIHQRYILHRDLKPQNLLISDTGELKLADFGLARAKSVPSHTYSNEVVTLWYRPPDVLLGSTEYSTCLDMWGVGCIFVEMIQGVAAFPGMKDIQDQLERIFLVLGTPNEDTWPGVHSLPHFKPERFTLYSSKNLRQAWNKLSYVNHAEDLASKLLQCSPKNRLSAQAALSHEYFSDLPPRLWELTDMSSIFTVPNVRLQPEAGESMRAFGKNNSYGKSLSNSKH

[6] = molecular target: T3, Myosin light chain kinase family member 4 (Homo sapiens) (UniProt Q86YV6); assay: Competitive binding affinity to SgK085 (unknown origin) at 10 uM in presence of ATP relative to control
T3 sequence (whole entry): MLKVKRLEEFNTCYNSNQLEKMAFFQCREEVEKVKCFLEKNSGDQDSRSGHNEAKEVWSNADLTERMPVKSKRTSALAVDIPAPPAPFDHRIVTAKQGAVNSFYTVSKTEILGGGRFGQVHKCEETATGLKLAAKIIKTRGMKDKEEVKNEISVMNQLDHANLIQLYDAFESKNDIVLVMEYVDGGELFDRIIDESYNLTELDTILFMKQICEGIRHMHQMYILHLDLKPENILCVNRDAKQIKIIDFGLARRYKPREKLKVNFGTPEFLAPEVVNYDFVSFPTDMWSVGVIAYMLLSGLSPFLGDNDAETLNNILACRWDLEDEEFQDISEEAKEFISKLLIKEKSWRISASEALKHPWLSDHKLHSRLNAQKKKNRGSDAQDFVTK

| Structure (SMILES) | inhibition [1] [%] | inhibition [2] [%] | inhibition [3] [%] | inhibition [4] [%] | inhibition [5] [%] | inhibition [6] [%] |
| --- | --- | --- | --- | --- | --- | --- |
| O[C@H]1CC[C@H](Nc2nccc(-c3n[nH]c4ccccc34)n2)CC1 | < 50 | < 50 | 95 | < 50 | – | – |
| O[C@H]1CC[C@H](Nc2nccc(-n3ccc4ccccc43)n2)CC1 | < 50 | < 50 | < 50 | < 50 | < 50 | 98 |
| CS(=O)(=O)CCCOc1cccc2c1ccn2-c1ccnc(N[C@H]2CC[C@H](C(=O)N3CCC(O)CC3)CC2)n1 | – | – | – | – | – | > 85 |

Results, then the compound that gave them:

| inhibition [1] [%] | inhibition [2] [%] | inhibition [3] [%] | inhibition [4] [%] | inhibition [5] [%] | inhibition [6] [%] | Structure (SMILES) |
| --- | --- | --- | --- | --- | --- | --- |
| < 50 | < 50 | < 50 | < 50 | 79 | 97 | O[C@H]1CC[C@H](Nc2nccc(-n3nnc4ccccc43)n2)CC1 |
| < 50 | < 50 | 64 | < 50 | < 50 | 96 | O[C@H]1CC[C@H](Nc2nccc(-n3ncc4ccccc43)n2)CC1 |
